# Laboratory results reported in ChEMBL document CHEMBL1124456, “Synthesis and structure-activity relationship of substituted tetrahydro- and hexahydro-1,2-benzisothiazol-3-one 1,1-dioxides and thiadiazinones: potential anxiolytic agents” (J Med Chem, 1989).
# Activity calls are given as the source filed them. No cut-off for these calls is given here.
# Assays:
# Rattus norvegicus [1] = species on record: Rattus norvegicus; test: Anti-psychotic activity from the ability to block discrete trial conditioned avoidance response (CAR) of rats.; type: functional
# Procedure, shortened: (§1)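 Discrete-trial conditioned avoidance in male CD rats kept at about 400–450 g body weight. Dosing was ip or po, 30 min before testing, with at least five rats per dose (20 or 40 mg/kg, or a dose range). Computer recorded intertrial, avoidance and escape responses and no-response trials. Avoidance-block trials were taken as % of total trials, with control avoidance set at 100%. AB50 came from a least-squares dose-effect regression line.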
# [2] = biological target: T1, 5-hydroxytryptamine receptor 1A (Rattus norvegicus, UniProt P19327); test: In vitro ability to inhibit [3H]8-OH-DPAT binding to 5-hydroxytryptamine 1A receptor of rat hippocampus ([…]) from 12 to 17; type: tissue-based
# T1 sequence (P19327 whole entry): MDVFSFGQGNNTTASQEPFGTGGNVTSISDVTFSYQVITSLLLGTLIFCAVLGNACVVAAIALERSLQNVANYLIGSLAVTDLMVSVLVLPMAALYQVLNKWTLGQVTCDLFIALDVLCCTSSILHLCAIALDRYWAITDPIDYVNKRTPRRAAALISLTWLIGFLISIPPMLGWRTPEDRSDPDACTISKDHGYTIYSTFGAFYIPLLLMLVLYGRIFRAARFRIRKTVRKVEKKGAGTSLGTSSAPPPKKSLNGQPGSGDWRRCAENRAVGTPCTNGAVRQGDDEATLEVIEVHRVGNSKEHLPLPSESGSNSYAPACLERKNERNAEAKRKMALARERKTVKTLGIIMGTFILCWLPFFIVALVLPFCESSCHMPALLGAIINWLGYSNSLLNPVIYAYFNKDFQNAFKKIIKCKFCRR
# [3] = biological target: D(2) dopamine receptor (Rattus norvegicus) (UniProt P61169); test: Inhibition of [3H]-spiperone binding to dopamine receptor D2 of rat limbic structures at 1 uM.; conditions: Limbic system
# D(2) dopamine receptor (Rattus norvegicus), sequence (P61169 whole entry): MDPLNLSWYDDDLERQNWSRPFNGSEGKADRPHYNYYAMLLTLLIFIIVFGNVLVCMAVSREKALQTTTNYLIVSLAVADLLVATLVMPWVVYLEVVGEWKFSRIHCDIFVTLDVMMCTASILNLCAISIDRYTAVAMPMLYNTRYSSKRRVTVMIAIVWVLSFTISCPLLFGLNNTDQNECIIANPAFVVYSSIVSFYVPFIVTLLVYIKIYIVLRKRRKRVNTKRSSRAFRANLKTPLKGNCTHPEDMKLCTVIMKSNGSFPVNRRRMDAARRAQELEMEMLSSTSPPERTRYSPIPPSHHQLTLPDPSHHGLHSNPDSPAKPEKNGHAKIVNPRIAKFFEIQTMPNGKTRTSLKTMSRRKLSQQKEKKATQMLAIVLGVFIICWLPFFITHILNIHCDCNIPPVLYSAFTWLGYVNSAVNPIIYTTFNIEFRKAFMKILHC
# [4] = biological target: T1, 5-hydroxytryptamine receptor 1A; test: In vitro ability to inhibit [3H]8-OH-DPAT binding to 5-hydroxytryptamine 1A receptor of rat hippocampus and value ranges from 6 - 13; type: tissue-based
# Rattus norvegicus [5] = species on record: Rattus norvegicus; test: Anti psychotic activity was evaluated from the ability to block discrete trial conditioned avoidance response (CAR) of rats, value ranges from 32-71.; type: functional; procedure, shortened: as §1
# [6] = biological target: D(2) dopamine receptor (Rattus norvegicus) (UniProt P61169); test: Inhibition of [3H]spiperone binding to Dopamine receptor D2 of rat limbic structures; type: tissue-based; parameters: concentration or dose not given beside the values; conditions: Limbic system, concentration not given here
# [7] = biological target: T1, 5-hydroxytryptamine receptor 1A; test: In vitro ability to inhibit [3H]8-OH-DPAT binding to 5-hydroxytryptamine 1A receptor of rat hippocampus and the value ranges from 12 to 20.; type: tissue-based
# Rattus norvegicus [8] = test: Compound was tested for antagonism of apomorphine-induced climbing behavior, after intraperitoneal dosing; 1-23; type: functional; conditions: ip
# [9] = biological target: T1, 5-hydroxytryptamine receptor 1A; test: In vitro ability to inhibit [3H]8-OH-DPAT binding to 5-hydroxytryptamine 1A receptor of rat hippocampus and the value ranges from 48 to 59; type: tissue-based
# [10] = Partition coefficient (logP); type: physicochemical; conditions: octanol/water
# Rattus norvegicus [11] = test: Compound was tested for antagonism of apomorphine-induced stereotyped behavior, after intraperitoneal dosing and value ranges from 37.28 - 52.78; type: functional; conditions: ip
# Procedure, shortened: (§2)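 High-dose apomorphine-induced stereotyped behavior procedure. Test agents were given ip at doses up to 60 mg/kg.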
# [12] = biological target: T1, 5-hydroxytryptamine receptor 1A; test: In vitro ability to inhibit [3H]-8-OH-DPAT binding to 5-hydroxytryptamine 1A receptor of rat hippocampus and value ranges from 15 - 31; type: tissue-based
# Rattus norvegicus [13] = test: Compound was tested for antagonism of apomorphine-induced climbing behavior, after intraperitoneal dosing.; type: functional; conditions: ip
# Rattus norvegicus [14] = species on record: Rattus norvegicus; test: Anti psychotic activity was evaluated from the ability to block discrete trial conditioned avoidance response (CAR) of rats and value ranges from 37 - 73; type: functional; procedure, shortened: as §1
# [15] = biological target: T2, 5-hydroxytryptamine receptor 1A (Rattus norvegicus) (UniProt P19327); test: In vitro ability to inhibit [3H]8-OH-DPAT binding to 5-hydroxytryptamine 1A receptor of rat hippocampus at 1 uM; type: tissue-based
# T2 sequence (whole entry): T1 sequence (P19327 whole entry)
# [16] = biological target: T1, 5-hydroxytryptamine receptor 1A; test: In vitro ability to inhibit [3H]8-OH-DPAT binding to 5-hydroxytryptamine 1A receptor of rat hippocampus ([…]) from 391-841; type: tissue-based
# Rattus norvegicus [17] = test: In vivo ability (10.0 mg/kg) was to antagonize serotonin syndrome; type: functional
# Rattus norvegicus [18] = test: In vivo ability (40.0 mg/kg) was to elicit serotonin syndrome; type: functional
# [19] = biological target: Adrenergic receptor alpha-2 (Rattus norvegicus) (UniProt P22086+P19328+P22909); test: Percent inhibition of Alpha-2 adrenergic receptor at 1 uM; type: protein assay
# [20] = biological target: Adrenergic receptor alpha-1 (Rattus norvegicus) (UniProt P15823+P23944+P43140); test: Percent inhibition of Alpha-1 adrenergic receptor at 1 uM; type: protein assay
# [21] = biological target: D(2) dopamine receptor (Rattus norvegicus) (UniProt P61169); test: In vitro percent inhibition of [3H]spiperone binding to Dopamine receptor D2 of rat limbic structures at 1 uM; type: tissue-based; conditions: Limbic system
# Rattus norvegicus [22] = species on record: Rattus norvegicus; test: Percent inhibition of QNB receptor at 1 uM
# Rattus norvegicus [23] = test: Compound was tested for antagonism of apomorphine-induced stereotyped behavior, after intraperitoneal dosing; NA= Inactive; type: functional, organism-based; procedure, shortened: as §2
# [24] = biological target: Adrenergic receptor beta (Rattus norvegicus) (UniProt P18090+P10608+P26255); test: Percent inhibition of Beta adrenergic receptor at 1 uM; type: protein assay
# [25] = biological target: GABA-A receptor; anion channel (Rattus norvegicus) (UniProt O09028+P15431+P18506+P18508+P19969+P20236+P23574+P23576+P28471+P28473+P30191+P62813+P63079+P63138+Q91ZM7+Q9ES14); test: Percent inhibition of GABA-A benzodiazepine receptor at 1 uM; type: protein-complex assay
# Procedure, shortened: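 Male Sprague-Dawley rat brain (cerebellum and pons-medulla removed) was homogenized in 0.32 M sucrose to give a 30000g pellet, resuspended in Tris-HCl pH 7.5. Membranes were incubated with 1.5×10^-9 M [³H]diazepam (2.0 mL final) for 30 min at 4 °C, GF/C filtered, washed ice-cold and scintillation counted. Nonspecific binding was taken with 3×10^-6 M cold diazepam. Drug was tested at 1 μM.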
# Rattus norvegicus [26] = test: Compound was tested for antagonism of apomorphine-induced climbing behavior, after intraperitoneal dosing; 7-101; type: functional; conditions: ip
# Rattus norvegicus [27] = species on record: Rattus norvegicus; test: Antipsychotic activity was evaluated from the ability to block discrete trial conditioned avoidance response (CAR) of rats; type: functional; procedure, shortened: as §1
# [28] = biological target: T1, 5-hydroxytryptamine receptor 1A; test: In vitro ability to inhibit [3H]8-OH-DPAT binding to 5-hydroxytryptamine 1A receptor of rat hippocampus and the value ranges from 245 to 736; type: tissue-based
# D(2) dopamine receptor = D(2) dopamine receptor (Rattus norvegicus, UniProt P61169); test: In vitro ability to inhibit [3H]spiperone binding to Dopamine receptor D2 of rat limbic structures.; type: tissue-based, Limbic system
# D(2) dopamine receptor, sequence (P61169 whole entry): as above
# Rattus norvegicus [29] = species on record: Rattus norvegicus; test: Anti psychotic activity was evaluated from the ability to block discrete trial conditioned avoidance response (CAR) of rats (95%CI) from 37-73; type: functional; procedure, shortened: as §1
smiles,measurement,setting,value
Cl.O=C1C2C3C=CC(C4CC34)C2S(=O)(=O)N1CCCCN1CCN(c2cncc(Cl)n2)CC1 (centres undefined),AB50,Rattus norvegicus [1],40 mg/kg
same,Ki,[2],14 nM
Cl.Cl.O=C1c2ccccc2S(=O)(=O)N1CCCCN1CCN(c2cnccn2)CC1,AB50,Rattus norvegicus [1],40 mg/kg
same,inhibition,[3],43%
same,Ki,[4],9 nM
Cl.Cl.O=C1C2C3CCC(C3)C2S(=O)(=O)N1CCCCN1CCN(c2cccc(C(F)(F)F)c2)CC1 (centres undefined),AB50,Rattus norvegicus [5],43 mg/kg
same,inhibition,[6],97%
same,Ki,[7],16 nM
CN1CCN(C2=Nc3cc(Cl)ccc3Nc3ccccc32)CC1 [CLOZAPINE],ED50,Rattus norvegicus [8],4.55 mg/kg
Cl.Cl.O=C1C2C3CCC(C3)C2S(=O)(=O)N1CCCCN1CCN(c2ncccn2)CC1 (centres undefined),AB50,Rattus norvegicus [1],40 mg/kg
same,Ki,[9],53 nM
same,inhibition,[6],36%
same,logP,[10],1.72
Cl.Cl.O=C1C2C3CCC(O3)C2S(=O)(=O)N1CCCCN1CCN(c2cccc(C(F)(F)F)c2)CC1 (centres undefined),AB50,Rattus norvegicus [1],40 mg/kg
same,ED50,Rattus norvegicus [11],44.4 mg/kg
same,Ki,[12],22 nM
same,ED50,Rattus norvegicus [13],11.5 mg/kg
same,inhibition,[3],0%
Cl.Cl.O=C1C2C3CCC(O3)C2S(=O)(=O)N1CCCCN1CCN(c2cnccn2)CC1 (centres undefined),AB50,Rattus norvegicus [14],48 mg/kg
same,inhibition,[15],25%
same,inhibition,[6],0%
same,logP,[10],1.14
Cl.O=C1C2C3CCC(O3)C2S(=O)(=O)N1CCCCN1CCN(c2cncc(Cl)n2)CC1 (centres undefined),Ki,[16],550 nM
same,Mean,Rattus norvegicus [17],12.3
same,AB50,Rattus norvegicus [1],34 mg/kg
same,Mean,Rattus norvegicus [18],2.1
same,inhibition,[19],21%
same,inhibition,[20],6%
same,inhibition,[21],36%
same,inhibition,Rattus norvegicus [22],0%
same,ED50,Rattus norvegicus [23],inactive
same,inhibition,[24],8%
same,inhibition,[25],0%
same,ED50,Rattus norvegicus [26],27 mg/kg
same,logP,[10],1.64
Cl.Cl.O=C1C2C3C=CC(C3)C2S(=O)(=O)N1CCCCN1CCN(c2ncccn2)CC1 (centres undefined),AB50,Rattus norvegicus [27],45 mg/kg
same,Ki,[28],434 nM
Cl.O=C1C2C3CCC(O3)C2S(=O)(=O)N1CCCCN1CCN(c2nccnc2Cl)CC1 (centres undefined),Ki,D(2) dopamine receptor,3300 nM
same,AB50,Rattus norvegicus [29],48 mg/kg
